This is a sample that favours compounds with a hit; in the whole collection about 9.4% have one here.
Mdm2-MdmX inh: human Mdm2/MdmX binding inhibition; O15151+Q00987; SaOS-2 split-luciferase Mdm2/MdmX complementation, luminescence; inhibition, % at 8 µM; 330,000 tested, 3% active; AID 485346;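 active means inhibition of at least 50% at 8 µM in the primary screen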
Target sequence (O15151 whole entry, looked up): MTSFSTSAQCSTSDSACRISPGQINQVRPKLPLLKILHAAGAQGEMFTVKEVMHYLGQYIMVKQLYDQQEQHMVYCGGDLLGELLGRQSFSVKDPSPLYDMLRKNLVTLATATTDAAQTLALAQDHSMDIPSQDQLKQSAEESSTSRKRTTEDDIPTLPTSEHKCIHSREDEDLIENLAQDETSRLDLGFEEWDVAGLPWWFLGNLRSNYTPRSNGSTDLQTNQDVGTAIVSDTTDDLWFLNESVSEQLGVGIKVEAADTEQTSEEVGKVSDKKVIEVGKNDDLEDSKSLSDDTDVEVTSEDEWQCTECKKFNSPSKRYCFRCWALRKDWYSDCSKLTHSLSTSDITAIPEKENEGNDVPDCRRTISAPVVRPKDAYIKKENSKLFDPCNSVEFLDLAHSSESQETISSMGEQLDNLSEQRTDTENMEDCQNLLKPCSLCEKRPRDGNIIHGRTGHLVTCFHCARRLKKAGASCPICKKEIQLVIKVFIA
Target sequence (Q00987 whole entry, looked up): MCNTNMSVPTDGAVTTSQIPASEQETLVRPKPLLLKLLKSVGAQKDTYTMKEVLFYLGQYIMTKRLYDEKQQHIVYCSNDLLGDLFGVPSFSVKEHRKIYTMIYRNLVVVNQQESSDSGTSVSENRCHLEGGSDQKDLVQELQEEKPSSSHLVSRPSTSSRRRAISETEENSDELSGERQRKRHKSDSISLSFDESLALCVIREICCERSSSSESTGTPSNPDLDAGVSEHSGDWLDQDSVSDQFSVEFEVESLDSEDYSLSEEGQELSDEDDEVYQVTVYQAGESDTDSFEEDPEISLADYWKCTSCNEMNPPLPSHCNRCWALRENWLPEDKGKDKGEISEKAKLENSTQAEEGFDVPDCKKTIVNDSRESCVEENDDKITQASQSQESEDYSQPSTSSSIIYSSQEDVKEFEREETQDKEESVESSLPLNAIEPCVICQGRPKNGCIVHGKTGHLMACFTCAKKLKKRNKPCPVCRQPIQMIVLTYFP
Lmaj promast: reduces viability of Leishmania major promastigotes | AID 1063 | resazurin fluorescence viability | 200,000 tested, 9% active | inhibition, % at 10 µM; in the data active means inhibition above about 50%;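 further: promastigotes grown with compound for 44 hours at 28 °C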
T cruzi repl: T. cruzi replication inhibition. inhibition, % (concentration not given with the values). T. cruzi beta-gal in NIH3T3, luminescence, 90 h. 300,000 tested, 1.4% active;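 active means mean inhibition across valid replicates above about 55%, limit read from the data; inconclusive means mean below that limit but half or more replicates reach it; inactive means mean below it, under half of replicates reach it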;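 further: signal also drops with host cell toxicity which is not excluded here; 0% = plate median of DMSO wells and 100% = zero luminescence signal; higher percent means less beta-gal luminescence so fewer parasites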
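Assay system: NIH/3T3 host cells with β-galactosidase reporter T. cruzi; input: 5,000 host fibroblasts per well; compound: single 50 nL compound addition per well in DMSO; timing: ≥90 h infection period, 3 h prior cell attachment; measured by: GalScreen β-gal luminescence, detergent lysis, 60 min; evaluation: percent inhibition of parasite-derived β-gal signal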
SKKanGAS inh: inhibitors of SKKanGAS S. pyogenes growth in kanamycin (SK-promoter or general growth effect); BacTiter-Glo, 6 h; inhibition, % at 7.5 µM; 300,000 tested, 1.3% active;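 active means mean replicate score, as percent of positive control median, at least 50; inconclusive means mean below 50 but one replicate at or above 50; inactive means mean and every replicate below 50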;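 further: strain carries kanamycin resistance gene driven by streptokinase promoter and grows in 40 µg/ml kanamycin; loss of luminescence reflects streptokinase promoter inhibition or plain growth inhibition; 0% = median of DMSO wells and 100% = positive control at its reference dose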
Beta apoptosis: beta cell apoptosis inhibition. INS-1E cytokine-induced death, ATP luminescence, 48 h; percent of positive-control rescue, neutral wells zero. protection from apoptosis, % (concentration not given with the values). 300,000 tested, 0.8% active;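 active means Every replicate reaches about 75%, or at least half do and their mean reaches it too, limit read from the data; inconclusive means At least half of replicates reach the limit but their mean does not; inactive means Under half of replicates reach the limit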;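 further: 0% = cytokine-treated negative control wells and 100% = positive control rescue; higher means more ATP so stronger rescue from cytokine killing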
CSC inhib: blocks cancer stem cells; cancer stem cell-like cells viability, luminescence; inhibition, % at 7.5 µM; 300,000 tested, 1.1% active; in the data active means inhibition above about 75%; inconclusive means no clear call, values can overlap the other calls; tested in HMLE shEcad cells
Mdm2 MdmX conf: confirmation of human Mdm2/MdmX interaction inhibitors; shares compounds with Mdm2-MdmX inh; Mdm2-MdmX binding, luminescent assay; inhibition, % at 8 µM; 10,000 tested, 55% active; in the data active means inhibition above about 40%
FLuc counter: counter-screen for Mdm2/MdmX inhibitors: full-length luciferase; shares compounds with Mdm2-MdmX inh; SaOS-2 full-length luciferase counterscreen, luminescence; inhibition, % at 8 µM; 6,200 tested, 77% active; AID 504607;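 active means mean inhibition at 8 µM reaching about 37%, which flags the compound as non-specific, limit read from the data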;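 further: p53-null SaOS-2 cells with luciferase driven by a doxycycline-inducible promoter; compound on cells about two nights before reading with doxycycline added after day one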
An asterisk follows results filed as active; ? = inconclusive; nt = not tested or not shown.

SMILES	Mdm2-MdmX inh	Lmaj promast	T cruzi repl	SKKanGAS inh	Beta apoptosis	CSC inhib	Mdm2 MdmX conf	FLuc counter
COc1ccc(C2=Nn3c(nnc3-c3ccccc3OC)SC2)cc1OC1CCOC1 (stereo not given)	71.1*	nt	nt	nt	7.0	46.2	73.3*	95.3*
C/C(=N/NC(=O)c1nnn(-c2nonc2N)c1COc1ccccc1)c1ccc(O)cc1	74.9*	nt	-1.1	-1.6	2.2	3.7	-8.2	nt
CCC1CCCCN1C(=O)CSc1nnc(CNC(=O)c2c(F)cccc2Cl)o1 (stereo not given)	22.6	nt	-14.1	-7.9	-8.1	5.8	nt	nt
Cc1cc(C)c2nc(N(CCCN(C)C)C(=O)c3ccc4c(c3)OCCO4)sc2c1	66.3*	nt	56.9*	2.7	nt	-12.0	53.1*	76.0*
COc1cccc(/C=C2\SC(=S)N(CCC(=O)Nc3ccc(O)cc3)C2=O)c1	20.8	nt	12.0	1.4	nt	15.1	nt	nt
Oc1ccc(/C=N/Nc2nc(N3CCCCCC3)nc(N3CCCCCC3)n2)c(O)c1	66.0*	8.3	42.7	111.5*	1.8	nt	-12.6	nt
CCCn1c(=O)c(C(=O)NCc2ccccc2)c(O)c2ccccc21	26.6	nt	5.5	12.6	-2.8	40.0	nt	nt
CC(=O)Nc1ncnc2c1c(-c1ccc(Cl)cc1)nn2C(C)(C)C	73.2*	0.2	60.6*	0.5	-1.3	19.1	37.4	55.2*
Cc1ccc(C(=O)N/N=C/c2c(O)ccc3ccccc23)cn1	74.8*	nt	66.9*	60.1*	nt	80.7*	81.5*	26.6
CCOc1ccc(C(=O)NCC(=O)Nc2ccc(N3CCOCC3)cc2)cc1OCC	-22.1	-0.3	3.8	-12.6	2.3	-5.3	nt	nt
CCOC(=O)/C=C1\NC(C)(C)Cc2cc(OC)c(OC)cc21	10.0	-4.0	0.3	-7.5	-2.4	nt	nt	nt
CSc1nnc(-c2sc3cc(C(F)(F)F)cnc3c2-c2ccccc2)n1C	67.2*	24.1	-2.3	1.0	10.9	51.6	48.4*	50.2*
COc1ccc(-c2nn(-c3ccccc3)cc2C(=O)NCC2CCCO2)cc1 (stereo not given)	18.8	nt	7.8	-0.9	5.4	-5.8	nt	nt
COc1ccc(C(=O)COC(=O)[C@@H](NS(=O)(=O)c2ccccc2)C(C)C)cc1	6.0	nt	nt	nt	0.0	-4.3	nt	nt
CC(C)(C)c1ccc(-c2noc(CCC(=O)Nc3cccnc3)n2)cc1	54.8*	nt	1.5	8.4	5.1	nt	53.0*	22.3
CCOc1ccc(CNC(=O)c2cc3oc4ccccc4c3n2C)cc1	85.1*	-4.2	-12.2	-3.2	-2.1	37.5	88.0*	25.6
Cc1ccc(CNS(=O)(=O)c2ccc(C(F)(F)F)cc2)n1C	25.4	nt	-8.3	-0.9	-4.2	-10.9	nt	nt
CN(C)S(=O)(=O)c1cccc(NC(=S)N/N=C/c2cc(Br)ccc2O)c1	69.9*	nt	57.1*	107.0*	94.0*	76.8*	78.5*	37.2*
COc1cc(C2c3[nH]c4ccccc4c3C[C@@H]3C(=O)N(Cc4ccco4)CC(=O)N23)cc(OC)c1OC (stereo not given in full)	5.5	nt	2.0	3.6	0.2	-9.0	nt	nt
CCOC(=O)C1=CC[C@H]2c3c(c4ccccc4n3C)C[C@H]1N2C	7.5	nt	nt	nt	-12.7	11.5	nt	nt
COc1ccc(-c2c(C#Cc3ccc(N(C)C)cc3)c3ccccc3n2C)cc1	52.5*	nt	nt	nt	6.5	nt	9.3	nt
CN1CCN(c2ccc(C(=O)c3cn(-c4ccc(F)c(Cl)c4)nn3)cc2)CC1	80.8*	50.0*	29.5	-0.9	-1.4	70.3	42.3*	91.0*
COc1cc(/C=C/C(=O)OCC(=O)NCc2ccc(F)cc2)ccc1O	48.0	nt	nt	nt	-6.4	-2.1	nt	nt
COCCNC(=S)N(CCc1c(C)[nH]c2ccc(F)cc12)Cc1cccnc1	-7.2	nt	47.8	7.8	-1.6	9.9	nt	nt
C=CCN(c1ccccc1)S(=O)(=O)c1cccc(C(=O)NNC(=O)c2ccncc2)c1	-5.9	nt	-3.8	20.6	-9.4	-2.4	nt	nt
CC(=O)c1ccc(OCCCC(=O)NNC(=O)c2ccccn2)cc1	62.8*	nt	nt	nt	-1.2	nt	6.3	nt
O=C1c2ccccc2[C@@H]2C[C@H](NC34CC5CC(CC(C5)C3)C4)[C@@H](O)CCN12	21.9	nt	nt	nt	nt	nt	nt	nt
COc1cc(C(=O)NCC(c2cccs2)N2CCOCC2)cc(Br)c1OCc1ccccc1 (stereo not given)	51.1*	nt	nt	nt	19.7	30.1	41.9*	39.4*

Bioassay records (PubChem)
